Source: article PMC2635573 (Molecular pharmacology, 2008)
Like-named read-outs stand apart in the source and are kept apart here. Non-standard residues stand in square brackets, D forms with d. Residues, ends and D or L forms follow the SMILES beside them. *: point of attachment. X1 = COC1=CC(=O)N(C(=O)[C@@H](O*)C(C)C)[C@H]1Cc1ccccc1; NMe2Val = CC(C)[C@@H](C(=O)*)N(C)C; NMeV = CN[C@H](C(=O)O)C(C)C; Cbz = O=C(OCc1ccccc1)*; NHtBu = CC(C)(C)N*

Legend:
CCRF-CEM leukemia cells = experiment: cells; assay type: cell-based, human; conditions: for -fold difference in IC50 (+ BCPP versus − BCPP) / IC50: 24 h; for IC50: read-out: IC50 − BCPP
[1] = tested on: CA46, K-562, MOLT-4, and RPMI-8226; conditions: less sensitive cell lines, 0.1 μM [^3H]tasidotin, 16 h
SR cells [2] = experiment: [^3H]Tasidotin uptake and metabolism, SR cells; assay type: in vitro ADME, human; conditions: 0.1 μM [^3H]tasidotin, 16 h
Summary of the method: (§1)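 Log-phase cells at ~10⁶ cells/ml were given 0.1 μM [³H]test compound for 16 h (CA46 also 5 min). Cells were centrifuged, washed twice in PBS pH 7.2 and sonicated in water. Extracts were boiled 5 min, clarified, and precipitated with 3 volumes of ethanol. Radiolabel and protein were measured in supernatants and pellets. Supernatants in 0.1% TFA were run on C18 HPLC (10–60% acetonitrile, 10 min, 40°C) with in-line radioactivity detection and peak areas. Pellet label was taken as protein-incorporated proline.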

K-562 cells [3] = experiment: [^3H]Tasidotin uptake and metabolism, K-562 cells; assay type: in vitro ADME, human; conditions: 0.1 μM [^3H]tasidotin, 16 h
Summary of the method: as §1

CCRF-CEM cells [4] = experiment: Inhibition of cell growth, CCRF-CEM cells; assay type: cell-based, human; conditions: mean ± S.D.
Summary of the method: (§2)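 Suspension lines were grown in RPMI 1640 with 5% fetal bovine serum (10% for CA46) at 37°C in humidified 5% CO₂. Test compound was added in DMSO (0.1% final) at varying concentrations. Growth was measured as cell number with a particle counter, and the IC₅₀ was derived from it.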

NCI/ADR-RES = conditions: multidrug resistant, P-glycoprotein expressing
[5] = tested on: CA46, K-562, MOLT-4, and RPMI-8226
HL-60 (TB) cells [6] = tested on: HL-60 (TB) cells
RPMI-8226 cells [7] = experiment: Inhibition of cell growth, RPMI-8226 cells; assay type: cell-based, human; conditions: mean ± S.D.
Summary of the method: as §2

SR cells [8] = experiment: Inhibition of cell growth, SR cells; assay type: cell-based, human; conditions: mean ± S.D.
Summary of the method: as §2

[9] = tested on: CA46 Burkitt lymphoma cells; experiment: [^3H]Tasidotin uptake and metabolism, CA46 cells; assay type: in vitro ADME, human; conditions: 0.1 μM [^3H]tasidotin
[10] = tested on: SR, CCRF-CEM, and HL-60 (TB)
RPMI-8226 cells [11] = experiment: [^3H]Tasidotin uptake and metabolism, RPMI-8226 cells; assay type: in vitro ADME, human; conditions: 0.1 μM [^3H]tasidotin, 16 h
Summary of the method: as §1

MOLT-4 cells [12] = experiment: Inhibition of cell growth, MOLT-4 cells; assay type: cell-based, human; conditions: mean ± S.D.
Summary of the method: as §2

[13] = tested on: Burkitt lymphoma CA46 cells; experiment: Inhibition of growth of CA46 cells; assay type: cell-based, human
Summary of the method: as §2

HL-60 (TB) cells [14] = tested on: HL-60 (TB) cells; remark: listed apart in the source
K-562 cells [15] = experiment: Inhibition of cell growth, K-562 cells; assay type: cell-based, human; conditions: mean ± S.D.
Summary of the method: as §2

[16] = target: purified bovine brain tubulin (Bos taurus, UniProt P81947+Q6B856); experiment: Inhibition of tubulin assembly; assay type: biochemical
purified bovine brain tubulin, sequence (P81947 whole entry): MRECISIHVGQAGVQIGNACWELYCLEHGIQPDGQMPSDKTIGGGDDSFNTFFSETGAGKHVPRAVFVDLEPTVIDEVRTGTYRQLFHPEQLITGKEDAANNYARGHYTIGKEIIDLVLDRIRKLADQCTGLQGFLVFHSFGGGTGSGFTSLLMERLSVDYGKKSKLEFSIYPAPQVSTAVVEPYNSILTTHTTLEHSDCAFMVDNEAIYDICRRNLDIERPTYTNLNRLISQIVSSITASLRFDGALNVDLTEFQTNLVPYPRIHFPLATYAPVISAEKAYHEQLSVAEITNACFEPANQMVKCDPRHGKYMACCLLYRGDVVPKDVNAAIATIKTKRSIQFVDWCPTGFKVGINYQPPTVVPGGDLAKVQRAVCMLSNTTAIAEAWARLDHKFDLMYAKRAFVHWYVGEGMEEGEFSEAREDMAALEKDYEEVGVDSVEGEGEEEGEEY
purified bovine brain tubulin, sequence (Q6B856 whole entry): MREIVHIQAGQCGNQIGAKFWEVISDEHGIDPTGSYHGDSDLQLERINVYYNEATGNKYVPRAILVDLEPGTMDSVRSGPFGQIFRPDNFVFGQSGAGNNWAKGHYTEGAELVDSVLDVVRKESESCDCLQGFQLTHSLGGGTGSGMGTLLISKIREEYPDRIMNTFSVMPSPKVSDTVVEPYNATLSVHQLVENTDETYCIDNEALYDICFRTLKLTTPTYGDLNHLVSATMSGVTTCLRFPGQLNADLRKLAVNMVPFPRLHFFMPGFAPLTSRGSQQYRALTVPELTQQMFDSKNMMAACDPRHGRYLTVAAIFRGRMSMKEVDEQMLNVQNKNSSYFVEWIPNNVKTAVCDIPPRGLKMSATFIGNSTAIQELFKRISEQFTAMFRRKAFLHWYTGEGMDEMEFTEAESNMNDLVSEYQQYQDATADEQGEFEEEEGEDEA

CCRF-CEM cells [17] = experiment: [^3H]Tasidotin uptake and metabolism, CCRF-CEM cells; assay type: in vitro ADME, human; conditions: 0.1 μM [^3H]tasidotin, 16 h
Summary of the method: as §1

[18] = tested on: SR, CCRF-CEM, and HL-60 (TB); remark: listed apart in the source
MOLT-4 cells [19] = experiment: [^3H]Tasidotin uptake and metabolism, MOLT-4 cells; assay type: in vitro ADME, human; conditions: 0.1 μM [^3H]tasidotin, 16 h
Summary of the method: as §1

P-glycoprotein = conditions: ref Aherne et al., 1996; cited from earlier work
[20] = 16 h, % of supernatant radiolabel
[21] = read-out: IC50 Growth of CA46 Cells, 48-h incubation at 37°C, increase in cell number

COc1ccc(/C=C\c2cc(OC)c(OC)c(OC)c2)cc1O [Combretastatin A-4]
Effect of BCPP on the inhibition of CCRF-CEM cell growth by the drug (CCRF-CEM leukemia cells; CCRF-CEM cells, 12.5 μM BCPP): no effect
-fold difference in IC50 (+ BCPP versus − BCPP) (CCRF-CEM leukemia cells; CCRF-CEM cells, 12.5 μM BCPP): 0.8 -fold
IC50 (CCRF-CEM leukemia cells; Homo sapiens, CCRF-CEM): 2.3 ± 0.3 nM

CC(C)[C@H](NC(=O)[C@H](C(C)C)N(C)C)C(=O)N(C)[C@H](C(=O)N1CCC[C@H]1C(=O)N1CCC[C@H]1C(=O)NC(C)(C)C)C(C)C [Tasidotin] (NMe2Val-V[NMeV]PP-NHtBu)
Share of total uptake as P5, average [1]: 16%
Share of total uptake as proline, average [1]: 84%
Total uptake, average [1]: 12 fmol/μg of cell protein
Free Proline in Supernatant (SR cells [2]): 5.0 fmol / μg cell protein
Proline from Pellets (SR cells [2]): 9.8 fmol / μg cell protein
Total Proline in Supernatant (All Forms) (SR cells [2]): 51 ± 9%
Total Tasidotin-Derived Proline (Total Tasidotin Uptake) (SR cells [2]): 20 ± 5 fmol / μg cell protein
Free Proline in Supernatant (SR cells [2]; % of supernatant radiolabel): 49%
Proline in P5 in Supernatant (SR cells [2]; % of supernatant radiolabel): 51 ± 7%
Free Proline in Supernatant (K-562 cells [3]): 4.2 fmol / μg cell protein
Proline from Pellets (K-562 cells [3]): 9.0 fmol / μg cell protein
Total Proline in Supernatant (All Forms) (K-562 cells [3]): 42 ± 9%
Total Tasidotin-Derived Proline (Total Tasidotin Uptake) (K-562 cells [3]): 15.5 ± 2 fmol / μg cell protein
Free Proline in Supernatant (K-562 cells [3]; % of supernatant radiolabel): 64%
Proline in P5 in Supernatant (K-562 cells [3]; % of supernatant radiolabel): 36 ± 6%
IC50 (CCRF-CEM cells [4]): 30 ± 7 nM
IC50 (NCI/ADR-RES): > 1000 nM
IC50 [5]: 100 to 300 nM
IC50 (HS 578-T line): 200 nM
Proline from Pellets (HL-60 (TB) cells [6]): 12.4 fmol / μg cell protein
Total Proline in Supernatant (All Forms) (HL-60 (TB) cells [6]): 54 ± 10%
Total Tasidotin-Derived Proline (Total Tasidotin Uptake) (HL-60 (TB) cells [6]): 27 ± 3 fmol / μg cell protein
IC50 (RPMI-8226 cells [7]): 300 ± 20 nM
IC50 (SR cells [8]): 20 ± 1 nM
Soluble intracellular radiolabel remaining as tasidotin ([9]; 5 min): Approximately 48%
Soluble intracellular radiolabel with the mobility of P5 ([9]; 5 min): approximately 17%
Soluble radiolabel that had undergone further metabolism (unbound proline peak) ([9]; 5 min): approximately 35%
Free Proline in Supernatant ([9]; 16 h): 2.8 fmol / μg cell protein
Proline from Pellets ([9]; 16 h): 7.1 fmol / μg cell protein
Total Proline in Supernatant (All Forms) ([9]; 16 h): 41 ± 1%
Total Tasidotin-Derived Proline (Total Tasidotin Uptake) ([9]; 16 h): 12 ± 0.6 fmol / μg cell protein
Free Proline in Supernatant [9, 20]: 58%
Proline in P5 in Supernatant [9, 20]: 42 ± 10%
Radiolabel in the unbound proline peak ([9]; 96 h): approximately 38%
Radiolabel remaining as tasidotin ([9]; 96 h): approximately 6%
Total radiolabel with the mobility of P5 ([9]; 96 h): approximately 56%
IC50 [10]: 20 to 36 nM
Free Proline in Supernatant (RPMI-8226 cells [11]): 1.6 fmol / μg cell protein
Proline from Pellets (RPMI-8226 cells [11]): 5.8 fmol / μg cell protein
Total Proline in Supernatant (All Forms) (RPMI-8226 cells [11]): 31 ± 5%
Total Tasidotin-Derived Proline (Total Tasidotin Uptake) (RPMI-8226 cells [11]): 8.4 ± 3 fmol / μg cell protein
Free Proline in Supernatant (RPMI-8226 cells [11]; % of supernatant radiolabel): 61%
Proline in P5 in Supernatant (RPMI-8226 cells [11]; % of supernatant radiolabel): 39 ± 5%
IC50 (MOLT-4 cells [12]): 230 ± 30 nM
IC50 ([13]; CA46 cells (Table 2), mean ± S.D.): 100 ± 5 nM
IC50 [13, 21]: 100 ± 5 nM
IC50 (MDA-MB-435 line): 4 nM
IC50 (HL-60 (TB) cells [14]): 36 ± 6 nM
IC50 (K-562 cells [15]): 230 ± 30 nM
IC50 [16]: 10000 ± 400 nM
Fold less active as inhibitor of tubulin assembly than dolastatin 10 ([16]; ratio of tubulin assembly IC50 values): more than 12 -fold
Free Proline in Supernatant (CCRF-CEM cells [17]): 11.5 fmol / μg cell protein
Total Proline in Supernatant (All Forms) (CCRF-CEM cells [17]): 52 ± 4%
Total Tasidotin-Derived Proline (Total Tasidotin Uptake) (CCRF-CEM cells [17]): 24 ± 9 fmol / μg cell protein
Free Proline in Supernatant (CCRF-CEM cells [17]; % of supernatant radiolabel): 48%
Proline in P5 in Supernatant (CCRF-CEM cells [17]; % of supernatant radiolabel): 62 ± 10%
-fold difference in IC50 (+ BCPP versus − BCPP) (CCRF-CEM leukemia cells; CCRF-CEM cells, 12.5 μM BCPP): 30 -fold
IC50 (CCRF-CEM leukemia cells; CCRF-CEM cells, without BCPP, cell number): 40 ± 10 nM
Intracellular P5 [18]: 5.2-7.7 fmol/μg cell protein
Share of total uptake as P5, average [18]: 29%
Share of total uptake as proline, average [18]: 71%
Free Proline in Supernatant (MOLT-4 cells [19]): 3.5 fmol / μg cell protein
Proline from Pellets (MOLT-4 cells [19]): 7.0 fmol / μg cell protein
Total Proline in Supernatant (All Forms) (MOLT-4 cells [19]): 46 ± 7%
Total Tasidotin-Derived Proline (Total Tasidotin Uptake) (MOLT-4 cells [19]): 13 ± 3 fmol / μg cell protein
Free Proline in Supernatant (MOLT-4 cells [19]; % of supernatant radiolabel): 59%
Proline in P5 in Supernatant (MOLT-4 cells [19]; % of supernatant radiolabel): 41 ± 9%

COC1=CC(=O)N(C(=O)[C@@H](OC(=O)[C@@H]2CCCN2C(=O)[C@@H]2CCCN2C(=O)[C@H](C(C)C)N(C)C(=O)[C@@H](NC(=O)[C@H](C(C)C)N(C)C)C(C)C)C(C)C)[C@H]1Cc1ccccc1 [Dolastatin 15, reference compound] (NMe2Val-V[NMeV]PP-X1)
P-glycoprotein substrate (P-glycoprotein): P-glycoprotein substrate
IC50 [13, 21]: 3 nM
IC50 [16]: 5600 ± 900 nM

CC[C@H](C)[C@@H]([C@@H](CC(=O)N1CCC[C@H]1[C@H](OC)[C@@H](C)C(=O)N[C@@H](Cc1ccccc1)c1nccs1)OC)N(C)C(=O)[C@@H](NC(=O)[C@H](C(C)C)N(C)C)C(C)C [Dolastatin 10, reference compound]
IC50 [13, 21]: 0.03 nM
IC50 [16]: 800 ± 100 nM

O=C[C@@H]1CCCN1C(=O)[C@@H]1CCCN1C(=O)OCc1ccccc1 [BCPP, N-benzyloxycarbonylprolylprolinal] (Cbz-Pro-Pro-aldehyde)
Effect of BCPP itself on the growth of the cells (CCRF-CEM leukemia cells; CCRF-CEM cells, 12.5 μM BCPP): negligible effects

CN(Cc1cnc2nc(N)nc(N)c2n1)c1ccc(C(=O)N[C@@H](CCC(=O)O)C(=O)O)cc1 [Methotrexate]
Effect of BCPP on the inhibition of CCRF-CEM cell growth by the drug (CCRF-CEM leukemia cells; CCRF-CEM cells, 12.5 μM BCPP): no effect
-fold difference in IC50 (+ BCPP versus − BCPP) (CCRF-CEM leukemia cells; CCRF-CEM cells, 12.5 μM BCPP): 1.1 -fold
IC50 (CCRF-CEM leukemia cells; Homo sapiens, CCRF-CEM): 7.3 ± 0.8 nM
